Tests used:
[1] = system: Human immunodeficiency virus 1; experiment: (§1) In vitro antiviral activity against HIV-1 infected HeLa cells; assay type: functional; settings: Human immunodeficiency virus 1, HeLa
How it was run: (§2)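 Cell-culture HIV-1 infectivity assay in HeLa cells. Read-out is the IC90, with the IC50 given for some entries.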

[2] = biological target: T1, C-C chemokine receptor type 5 (Homo sapiens, UniProt P51681); experiment: Inhibitory activity against human CC chemokine receptor 5
How it was run: (§3)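 Displacement of [125I]-labeled MIP-1α from human CCR5 on CHO cell membranes, described as a GP120-membrane-based assay. IC50 values are averages of triplicate measurements, with a standard compound run to check variability between assays. Single-point lines are percent inhibition at 2 μM.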
Target sequence in this assay (P51681 whole entry): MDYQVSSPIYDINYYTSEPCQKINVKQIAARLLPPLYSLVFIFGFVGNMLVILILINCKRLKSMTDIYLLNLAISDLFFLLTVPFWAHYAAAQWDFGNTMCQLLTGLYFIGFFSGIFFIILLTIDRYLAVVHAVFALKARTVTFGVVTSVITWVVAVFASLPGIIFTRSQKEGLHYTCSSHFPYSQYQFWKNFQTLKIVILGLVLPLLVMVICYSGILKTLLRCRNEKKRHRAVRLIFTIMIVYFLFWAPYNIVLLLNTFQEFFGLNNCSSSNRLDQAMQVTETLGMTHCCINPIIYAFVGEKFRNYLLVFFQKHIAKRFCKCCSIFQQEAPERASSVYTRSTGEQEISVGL

[3] = biological target: T1, C-C chemokine receptor type 5; experiment: Inhibition of human C-C chemokine receptor 5 by displacement of [125I]-labeled MIP-1alpha from CHO cell membranes
Target sequence in this assay (P51681 whole entry): as above

[4] = Plasma clearance in rat; assay type: ADME, organism-based; settings: read-out: Clp
[5] = Oral bioavailability in rat; assay type: ADME, organism-based; settings: in vivo
[6] = system: Rattus norvegicus; experiment: Area under curve in rat after p.o. administration; assay type: ADME, organism-based; settings: in vivo, po
[7] = Hafl life rat; assay type: ADME, organism-based; settings: in vivo
[8] = system: HeLa; experiment: as §1; assay type: functional, cell-based; settings: Homo sapiens; how it was run: as §2
[9] = biological target: T1, C-C chemokine receptor type 5; experiment: Inhibitory activity against human Chemokine receptor 5 at 2 uM concentration; how it was run: as §3
Target sequence in this assay (P51681 whole entry, looked up): as the sequence (P51681 whole entry) above

[10] = system: Human immunodeficiency virus 1; experiment: Concentration required for anti viral activity against BAL-1 strain of HIV-1 was determined using peripheral blood mononuclear cells; assay type: functional
How it was run: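 Seven-day in vitro infectivity assay in peripheral blood mononuclear cells infected with the HIV-1 BAL-1 strain. Read-out is the IC95.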

[11] = system: HeLa; experiment: In vitro antiviral activity against HIV-1 infected HeLa cells from GP120-membrane-based assay; assay type: functional; settings: Homo sapiens; how it was run: as §2
[12] = biological target: T1, C-C chemokine receptor type 5; experiment: Inhibitory activity against human Chemokine receptor 5 when co-administered with compound 8f; how it was run: as §3
Target sequence in this assay (P51681 whole entry): as above

[13] = system: HeLa; experiment: In vitro antiviral activity against HIV-1 infected HeLa cells when co-administered with compound 8f; assay type: functional; settings: Homo sapiens; how it was run: as §2
[14] = Hafl life in rat; assay type: ADME, organism-based; settings: in vivo
[15] = biological target: T1, C-C chemokine receptor type 5; experiment: Inhibitory concentration to displace [125I]-MIP-1 alpha from CX3C chemokine receptor 5; how it was run: as §3
Target sequence in this assay (P51681 whole entry): as above

[16] = biological target: T1, C-C chemokine receptor type 5; experiment: Inhibitory concentration to displace [125I]-MIP-1 alpha from human […] chemokine receptor 5 expressed in CHO cell; assay type: cell-based; how it was run: as §3
Target sequence in this assay (P51681 whole entry): as above

[17] = biological target: T1, C-C chemokine receptor type 5; experiment: Inhibitory activity against human […] chemokine receptor 5 when co-administered with compound 8g
Target sequence in this assay (P51681 whole entry): as above

[18] = system: HeLa; experiment: In vitro antiviral activity against HIV-1 infected HeLa cells when co-administered with compound 8g; assay type: functional; settings: Homo sapiens; how it was run: as §2

Row | Compound | IC90 [1] [nM] | IC50 [2] [nM] | other results
1 | CCn1ncc(C(C)(C)c2ccccc2)c1C1CCN(C[C@H]2CN([C@@H](C(=O)O)C3CCCCC3)C[C@@H]2c2ccccc2)CC1 | 300 | 6.9 | –
2 | CCn1nc(-c2ccc(CN)cc2)cc1C1CCN(C[C@H]2CN([C@@H](C(=O)O)C3CCCCC3)C[C@@H]2c2ccccc2)CC1 | – | 112 | –
3 | CCn1nc(CCc2ccccc2)cc1C1CCN(C[C@H]2CN([C@@H](C(=O)O)C3CCCCC3)C[C@@H]2c2cccc(F)c2)CC1 | 11 | – | IC50 [3]: 2.2 nM; clearance [4]: 72 mL/min/kg; bioavailability [5]: 3.2%; AUC N [6]: 0.01 uM hr dose-1; half-life [7]: 27 min
4 | Cn1cc(CCc2ccccc2)c(C2CCN(C[C@H]3CN([C@@H](C(=O)O)C4CCCCC4)C[C@@H]3c3ccccc3)CC2)n1 | – | – | IC50 [3]: 23 nM
5 | CCCn1ncc(CCc2ccccc2)c1C1CCN(C[C@H]2CN([C@@H](C(=O)O)C3CCCCC3)C[C@@H]2c2ccccc2)CC1 | 11 | – | IC50 [3]: 0.6 nM
6 | O=C(O)[C@@H](C1CCCCC1)N1C[C@H](CN2CCC(c3cc(-c4cccc5ccccc45)[nH]n3)CC2)[C@@H](c2ccccc2)C1 | > 300 | – | IC50 [3]: 7.5 nM
7 | O=C(O)[C@@H](C1CCCCC1)N1C[C@H](CN2CCC(c3nocc3Cc3ccccc3)CC2)[C@@H](c2ccccc2)C1 | 3.7 | 1.2 | –
8 | Cc1cc(-c2ccccc2)n(C2CCN(C[C@H]3CN([C@@H](C(=O)O)C4CCCCC4)C[C@@H]3c3ccccc3)CC2)n1 | – | – | inhibition [9]: 65%
9 | CCN(C(=O)OCc1ccccc1)C1CCN(CC[C@H](CN(C)S(=O)(=O)c2ccccc2)c2cccc(Cl)c2)CC1 | – | – | IC50 [3]: 2.4 nM; IC95 [10]: 13 nM
10 | CCn1cc(CCc2ccccc2)c(C2CCN(C[C@H]3CN([C@@H](C(=O)O)C4CCCCC4)C[C@@H]3c3ccccc3)CC2)n1 | 300 | 2.3 | –
11 | O=C(O)[C@@H](C1CCCCC1)N1C[C@H](CN2CCC(c3cc(Cc4ccccc4)n[nH]3)CC2)[C@@H](c2ccccc2)C1 | 0.4 | 2.2 | –
12 | CCn1nc(-c2cccc3ccccc23)cc1C1CCN(C[C@H]2CN([C@@H](C(=O)O)C3CCCCC3)C[C@@H]2c2cccc(F)c2)CC1 | – | – | IC50 [3]: 16 nM
13 | CCn1ncc(Cc2ccccc2)c1C1CCN(C[C@H]2CN([C@@H](C(=O)O)C3CCCCC3)C[C@@H]2c2ccccc2)CC1 | 3.7 | 3 | IC90 [11]: 10 nM
14 | CCn1nc(C2CCN(C[C@H]3CN([C@@H](C(=O)O)C4CCCCC4)C[C@@H]3c3ccccc3)CC2)cc1Cc1ccccc1 | > 300 | 76 | –
15 | O=C(O)[C@@H](C1CCCCC1)N1C[C@H](CN2CCC(CCCc3ccccc3)CC2)[C@@H](c2ccccc2)C1 | – | – | IC50 [3]: 0.2 nM; IC95 [10]: 93 nM
16 | CCCn1cc(CCc2ccccc2)c(C2CCN(C[C@H]3CN([C@@H](C(=O)O)C4CCCCC4)C[C@@H]3c3ccccc3)CC2)n1 | – | – | IC50 [3]: 9 nM

Row | Compound | IC90 [1] [nM] | IC50 [2] [nM] | other results
17 | CCc1cc(Cc2ccccc2)n(C2CCN(C[C@H]3CN([C@@H](C(=O)O)C4CCCCC4)C[C@@H]3c3ccccc3)CC2)n1 | – | – | IC50 [12]: 78 nM; IC90 [13]: > 300 nM
18 | CCn1cc(Cc2ccccc2)c(C2CCN(C[C@H]3CN([C@@H](C(=O)O)C4CCCCC4)C[C@@H]3c3ccccc3)CC2)n1 | > 300 | 20 | –
19 | CCCn1nc(Cc2ccccc2)cc1C1CCN(C[C@H]2CN([C@@H](C(=O)O)C3CCCCC3)C[C@@H]2c2ccccc2)CC1 | 1.2 | 4.6 | –
20 | Cc1cc(-c2ccccc2)nn1C1CCN(C[C@H]2CN([C@@H](C(=O)O)C3CCCCC3)C[C@@H]2c2ccccc2)CC1 | – | – | inhibition [9]: 79%
21 | O=C(O)[C@@H](C1CCCCC1)N1C[C@H](CN2CCC(c3n[nH]cc3CCc3ccccc3)CC2)[C@@H](c2ccccc2)C1 | 33 | 1.2 | –
22 | O=C(O)[C@@H](C1CCCCC1)N1C[C@H](CN2CCC(c3cc(-c4ccc(Cl)cc4Cl)[nH]n3)CC2)[C@@H](c2cccc(F)c2)C1 | > 300 | – | IC50 [3]: 9 nM
23 | O=C(O)[C@@H](C1CCCCC1)N1C[C@H](CN2CCC(c3[nH]ncc3Cc3ccccc3)CC2)[C@@H](c2ccccc2)C1 | 100 | 4.8 | –
24 | O=C(O)Cn1nc(Cc2ccccc2)cc1C1CCN(C[C@H]2CN([C@@H](C(=O)O)C3CCCCC3)C[C@@H]2c2ccccc2)CC1 | – | 33 | –
25 | O=C(O)[C@@H](C1CCCCC1)N1C[C@H](CN2CCC(c3oncc3Cc3ccccc3)CC2)[C@@H](c2ccccc2)C1 | 0.4 | 0.8 | clearance [4]: 67 mL/min/kg; bioavailability [5]: 5.9%; AUC N [6]: 0.03 uM hr dose-1
26 | O=C(O)[C@@H](C1CCCCC1)N1C[C@H](CN2CCC(c3cc(-c4ccc(Cl)cc4)n[nH]3)CC2)[C@@H](c2cccc(F)c2)C1 | > 300 | – | IC50 [3]: 4 nM
27 | CCCCn1nc(Cc2ccccc2)cc1C1CCN(C[C@H]2CN([C@@H](C(=O)O)C3CCCCC3)C[C@@H]2c2ccccc2)CC1 | 11 | 3 | –
28 | CCc1cc(CCc2ccccc2)n(C2CCN(C[C@H]3CN([C@@H](C(=O)O)C4CCCCC4)C[C@@H]3c3ccccc3)CC2)n1 | – | – | inhibition [9]: 82%
29 | CCc1cc(CCc2ccccc2)nn1C1CCN(C[C@H]2CN([C@@H](C(=O)O)C3CCCCC3)C[C@@H]2c2ccccc2)CC1 | – | – | IC50 [17]: 105 nM; IC90 [18]: > 300 nM
30 | CCn1ncc(CCc2ccccc2)c1C1CCN(C[C@H]2CN([C@@H](C(=O)O)C3CCCCC3)C[C@@H]2c2ccccc2)CC1 | 0.4 | 0.6 | clearance [4]: 79 mL/min/kg; bioavailability [5]: 2.6%; AUC N [6]: 0.01 uM hr dose-1
31 | COc1ccc(-c2cc(C3CCN(C[C@H]4CN([C@@H](C(=O)O)C5CCCCC5)C[C@@H]4c4cccc(F)c4)CC3)[nH]n2)cc1 | > 300 | – | IC50 [3]: 12 nM

Second part, led by results:

Row | IC90 [1] [nM] | IC50 [2] [nM] | Compound | other results
32 | – | 11 | CCn1ncc(C2(c3ccccc3)CC2)c1C1CCN(C[C@H]2CN([C@@H](C(=O)O)C3CCCCC3)C[C@@H]2c2ccccc2)CC1 | –
33 | – | 41 | O=C(c1ccccc1)c1c[nH]nc1C1CCN(C[C@H]2CN([C@@H](C(=O)O)C3CCCCC3)C[C@@H]2c2ccccc2)CC1 | –
34 | > 300 | 4.4 | O=C(O)[C@@H](C1CCCCC1)N1C[C@H](CN2CCC(c3n[nH]cc3C3(c4ccccc4)CC3)CC2)[C@@H](c2ccccc2)C1 | –
35 | > 300 | – | N#Cc1ccc(-c2cc(C3CCN(C[C@H]4CN([C@@H](C(=O)O)C5CCCCC5)C[C@@H]4c4ccccc4)CC3)n[nH]2)cc1 | IC50 [3]: 7.5 nM; IC50 [8]: 100 nM
36 | 3.7 | – | Cn1ncc(CCc2ccccc2)c1C1CCN(C[C@H]2CN([C@@H](C(=O)O)C3CCCCC3)C[C@@H]2c2ccccc2)CC1 | IC50 [3]: 1 nM
37 | 0.4 | – | CCn1nc(Cc2ccccc2)cc1C1CCN(C[C@H]2CN([C@@H](C(=O)O)C3CCCCC3)C[C@@H]2c2ccccc2)CC1 | clearance [4]: 64 mL/min/kg; bioavailability [5]: 4.1%; half-life [14]: 49.2 min; AUC N [6]: 0.02 uM hr dose-1; IC50 [15]: 2.1 nM; IC50 [16]: 1.2 nM
38 | – | 11.5 | CC(C)(c1ccccc1)c1cn[nH]c1C1CCN(C[C@H]2CN([C@@H](C(=O)O)C3CCCCC3)C[C@@H]2c2ccccc2)CC1 | –
39 | – | 23 | CCn1ncc(C(=O)c2ccccc2)c1C1CCN(C[C@H]2CN([C@@H](C(=O)O)C3CCCCC3)C[C@@H]2c2ccccc2)CC1 | –
40 | 300 | 2.1 | O=C(O)[C@@H](C1CCCCC1)N1C[C@H](CN2CCC(c3n[nH]cc3C(F)(F)c3ccccc3)CC2)[C@@H](c2ccccc2)C1 | –
41 | 33 | 4.8 | O=C(O)[C@@H](C1CCCCC1)N1C[C@H](CN2CCC(c3cc(Cc4ccccc4)nn3CC(F)(F)F)CC2)[C@@H](c2ccccc2)C1 | –
42 | 3.7 | 4.2 | Cn1nc(Cc2ccccc2)cc1C1CCN(C[C@H]2CN([C@@H](C(=O)O)C3CCCCC3)C[C@@H]2c2ccccc2)CC1 | –
43 | 11 | 9 | CCOC(=O)Cn1nc(Cc2ccccc2)cc1C1CCN(C[C@H]2CN([C@@H](C(=O)O)C3CCCCC3)C[C@@H]2c2ccccc2)CC1 | –
44 | > 300 | 16 | CCn1nc(-c2ccc(C#N)cc2)cc1C1CCN(C[C@H]2CN([C@@H](C(=O)O)C3CCCCC3)C[C@@H]2c2ccccc2)CC1 | IC50 [8]: 33 nM
45 | > 300 | 22 | CCn1nc(-c2ccccc2)cc1C1CCN(C[C@H]2CN([C@@H](C(=O)O)C3CCCCC3)C[C@@H]2c2ccccc2)CC1 | clearance [4]: 3.8 mL/min/kg; bioavailability [5]: 21%; AUC N [6]: 1.7 uM hr dose-1; half-life [7]: 90 min; IC50 [8]: 100 nM
